Experiments:
[1] = Selectivity ratio, ratio of IC50 for MAOB to IC50 for MAOA
[2] = molecular target: T1, Amine oxidase [flavin-containing] B (Homo sapiens, UniProt P27338); test: Inhibition of MAOB by spectrofluorimetry
T1 sequence (P27338 whole entry): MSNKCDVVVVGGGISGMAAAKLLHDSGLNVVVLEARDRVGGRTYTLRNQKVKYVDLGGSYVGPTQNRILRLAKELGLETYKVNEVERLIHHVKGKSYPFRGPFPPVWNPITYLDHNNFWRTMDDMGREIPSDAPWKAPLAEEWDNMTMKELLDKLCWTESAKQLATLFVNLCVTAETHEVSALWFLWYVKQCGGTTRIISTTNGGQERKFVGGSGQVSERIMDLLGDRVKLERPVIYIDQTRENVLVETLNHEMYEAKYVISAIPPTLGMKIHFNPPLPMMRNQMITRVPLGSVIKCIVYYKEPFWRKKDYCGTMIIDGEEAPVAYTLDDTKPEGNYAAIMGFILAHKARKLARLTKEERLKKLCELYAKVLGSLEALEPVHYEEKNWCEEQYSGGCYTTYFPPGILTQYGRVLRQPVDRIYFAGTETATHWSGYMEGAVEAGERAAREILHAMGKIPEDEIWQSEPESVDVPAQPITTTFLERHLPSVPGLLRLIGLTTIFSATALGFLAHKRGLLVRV

[3] = molecular target: T2, Amine oxidase [flavin-containing] A (Homo sapiens, UniProt P21397); test: Inhibition of MAOA by spectrofluorimetry
T2 sequence (P21397 whole entry): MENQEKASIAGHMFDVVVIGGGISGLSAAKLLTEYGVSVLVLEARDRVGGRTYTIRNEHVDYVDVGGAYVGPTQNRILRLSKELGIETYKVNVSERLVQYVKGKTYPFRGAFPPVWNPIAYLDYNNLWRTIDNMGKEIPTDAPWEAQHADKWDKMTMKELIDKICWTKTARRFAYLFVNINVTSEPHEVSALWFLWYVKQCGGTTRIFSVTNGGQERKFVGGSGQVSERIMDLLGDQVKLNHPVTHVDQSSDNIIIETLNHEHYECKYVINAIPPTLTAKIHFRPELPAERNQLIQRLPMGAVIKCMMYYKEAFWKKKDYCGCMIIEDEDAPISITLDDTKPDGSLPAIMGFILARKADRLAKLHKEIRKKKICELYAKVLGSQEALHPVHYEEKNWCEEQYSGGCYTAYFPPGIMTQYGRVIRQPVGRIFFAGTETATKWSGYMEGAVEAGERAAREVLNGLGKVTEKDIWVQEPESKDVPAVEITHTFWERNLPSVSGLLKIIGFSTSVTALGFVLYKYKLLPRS
How it was run: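 Fluorescence-based microplate assay for MAO-A and MAO-B inhibition, following the group's earlier reported method. Click reaction mixtures, made with CuSO4 and sodium ascorbate in t-BuOH/H2O (1:1) over 24 h, were diluted into 96-well plates from 0 to 100 μM. Fluorescence was read at λex 360 nm and λem 460 nm.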

Ratio IC50 [1] | IC50 [2] [µM] | IC50 [3] [µM] | Structure (SMILES)
2.89 | 56.9 | 19.6 | NCc1cn(-c2ccc(C(=O)O)cc2)nn1
526 | 511 | 0.97 | NCc1cn(-c2ccccc2)nn1
140 | 116 | 0.83 | NCc1cn(-c2ccncc2)nn1
0.95 | 62.1 | 50.7 | NCc1cn(-c2cccc(C(=O)O)c2)nn1
